Measurements: ChEMBL document CHEMBL2163298, “Inhibition of human topoisomerases I and II by simocyclinone D8” (J Nat Prod, 2012)
Activity calls are given as the source filed them. The rule behind the calls is not given here.

What was measured:
[1] = biological target: DNA topoisomerase 2-alpha (Homo sapiens) (UniProt P11388); assay: Inhibition of human topoisomerase 2-mediated plasmid DNA cleavage at 25 to 200 uM after 10 mins by agarose gel electrophoresis electrophoresis
In short: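 Relaxed plasmid (0.3 μg) with 5 units human Topo II and 1 mM ATP at 37 °C for 10 min. Buffer: pH 8, 10 mM MgCl2. Stopped with 1% SDS, then EDTA and proteinase K at 50 °C for 60 min. Extracted and run on ethidium agarose gels.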

[2] = biological target: T1, DNA topoisomerase 1 (Homo sapiens) (UniProt P11387); assay: Dissociation of human topo 1-CPT-DNA ternary complex assessed as reduction in nicked DNA formation at 160 uM after 10 mins by dilution DNA cleavage assay relative to untreated-control; design: scale not given: the % may be the effect or the level left
T1 sequence (whole entry): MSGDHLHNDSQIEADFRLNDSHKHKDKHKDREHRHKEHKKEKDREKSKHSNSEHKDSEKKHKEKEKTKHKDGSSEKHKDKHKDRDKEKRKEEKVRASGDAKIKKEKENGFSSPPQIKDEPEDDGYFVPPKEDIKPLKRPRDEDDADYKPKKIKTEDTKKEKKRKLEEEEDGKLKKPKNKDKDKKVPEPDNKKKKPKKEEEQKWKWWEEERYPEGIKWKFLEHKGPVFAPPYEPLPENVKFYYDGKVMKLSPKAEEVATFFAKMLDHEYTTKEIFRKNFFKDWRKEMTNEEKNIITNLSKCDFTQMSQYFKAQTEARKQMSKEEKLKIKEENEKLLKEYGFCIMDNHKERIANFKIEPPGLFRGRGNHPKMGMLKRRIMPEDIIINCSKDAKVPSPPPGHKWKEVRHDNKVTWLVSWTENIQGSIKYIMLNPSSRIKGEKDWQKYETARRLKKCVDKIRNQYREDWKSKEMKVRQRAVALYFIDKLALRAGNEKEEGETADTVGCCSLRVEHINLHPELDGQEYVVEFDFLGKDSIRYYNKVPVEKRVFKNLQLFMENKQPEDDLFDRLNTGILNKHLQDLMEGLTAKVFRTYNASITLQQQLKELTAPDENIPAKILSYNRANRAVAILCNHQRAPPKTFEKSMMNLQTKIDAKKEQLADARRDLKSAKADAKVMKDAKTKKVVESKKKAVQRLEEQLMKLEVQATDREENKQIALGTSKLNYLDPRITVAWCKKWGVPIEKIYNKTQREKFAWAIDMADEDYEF
In short: (§1)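 Topo I cleavage mix (0.6 μg relaxed plasmid, 5 units human Topo I, 2.5 μM CPT), 37 °C 5 min. Then diluted 10-fold in drug-free buffer or buffer holding 2.5 μM CPT, 160 μM SD8, or both, 37 °C 10 min. SDS/EDTA/proteinase K workup. Nicked DNA normalized to the undiluted control; mean and absolute deviation of two assays.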

[3] = biological target: T1, DNA topoisomerase 1 (Homo sapiens); assay: Dissociation of human topo 1-CPT-DNA ternary complex assessed as reduction in nicked DNA formation at 160 uM after 10 mins by dilution DNA cleavage assay in presence of 2.5 uM CPT; design: scale not given: the % may be the effect or the level left; in short: as §1
[4] = biological target: T1, DNA topoisomerase 1 (Homo sapiens); assay: Dissociation of human topo 1-CPT-DNA ternary complex assessed as reduction in nicked DNA formation at 160 uM after 10 mins by dilution DNA cleavage assay; design: scale not given: the % may be the effect or the level left; in short: as §1
[5] = biological target: DNA topoisomerase 2-alpha (Homo sapiens) (UniProt P11388); assay: Dissociation of human topo 2-etoposide-DNA ternary complex assessed as nicked DNA formation at 150 uM after 20 mins by two-step DNA cleavage assay; settings: in the assay text read “linear DNA” for “nicked DNA”
In short: (§2)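 Human Topo II with 7.5 μM etoposide on relaxed plasmid DNA (50 mM Tris-HCl pH 8, 10 mM MgCl2, 10 mM DTT, 1 mM ATP, BSA; 6-fold scale), 37 °C 5 min. Then 150 μM SD8 or 2% DMSO at 37 °C. Timed aliquots stopped with 1% SDS, then EDTA/proteinase K 50 °C 60 min. Linear DNA quantified on ethidium agarose gels.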

[6] = biological target: T1, DNA topoisomerase 1 (Homo sapiens); assay: Dissociation of human topo 1-CPT-DNA ternary complex assessed as reduction in nicked DNA formation measuring remaining ternary complex at 150 uM after 20 mins by two-step DNA cleavage assay
In short: (§3)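 Topo I with 7.5 μM CPT on relaxed plasmid DNA (6-fold scaled cleavage mix: 50 mM Tris-HCl pH 7.5, 1 mM MgCl2, 1 mM DTT, BSA), 37 °C 5 min. Then 150 μM SD8 or DMSO (2% final), continued at 37 °C. Aliquots taken at set times, stopped with 1% SDS, then EDTA/proteinase K 37 °C 15 min. Nicked DNA read on ethidium agarose gels.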

[7] = biological target: DNA topoisomerase 2-alpha (Homo sapiens) (UniProt P11388); assay: Dissociation of human topo 2-etoposide-DNA ternary complex assessed as reduction in […] formation at 150 uM by two-step DNA cleavage assay; in short: as §2
[8] = biological target: T1, DNA topoisomerase 1 (Homo sapiens); assay: Dissociation of human topo 1-CPT-DNA ternary complex assessed as reduction in nicked DNA formation at 150 uM by two-step DNA cleavage assay; design: scale not given: the % may be the effect or the level left; in short: as §3
[9] = biological target: DNA topoisomerase 2-alpha (Homo sapiens) (UniProt P11388); assay: Inhibition of human topoisomerase 2-mediated plasmid DNA cleavage preincubated at 150 uM for 5 mins before addition of poison measured after 10 mins by agarose gel electrophoresis
In short: (§4)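 Two-step assay at 4-fold scale: Topo I or human Topo II with 150 μM SD8, 37 °C 5 min. Aliquots then given 7.5 μM CPT (Topo I) or 7.5 μM etoposide (Topo II), 37 °C 10 min. Stopped with 1% SDS, then proteinase K (Topo I 37 °C 15 min; Topo II 50 °C 60 min). Gel readout.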

[10] = biological target: T1, DNA topoisomerase 1 (Homo sapiens); assay: Inhibition of human topoisomerase 1-mediated plasmid DNA cleavage preincubated at 150 uM for 5 mins before addition of poison measured after 10 mins by agarose gel electrophoresis; in short: as §4
[11] = biological target: T1, DNA topoisomerase 1 (Homo sapiens); assay: Inhibition of human topoisomerase 1-mediated plasmid DNA cleavage at 25 to 200 uM after 10 mins by agarose gel electrophoresis
In short: (§5)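 Relaxed plasmid (0.3 μg) with 5 units human Topo I at 37 °C for 10 min. Buffer: pH 7.5, 1 mM MgCl2. Stopped with 1% SDS, then 25 mM EDTA and 100 μg/mL proteinase K, 37 °C 15 min. Phenol extraction, 1.2% agarose gel with ethidium bromide at 2 V/cm for 12 h. 5 μM CPT reaction as control.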

[12] = biological target: T1, DNA topoisomerase 1 (Homo sapiens); assay: Stimulation of human topoisomerase 1-mediated plasmid DNA cleavage at 25 to 200 uM after 10 mins by agarose gel electrophoresis; in short: as §5
[13] = biological target: T1, DNA topoisomerase 1 (Homo sapiens); assay: Ratio of CPT IC50 to compound IC50 for human topoisomerase 1-mediated relaxation of supercoiled pBR322 DNA
DNA topoisomerase 1 = biological target: T2, DNA topoisomerase 1 (Homo sapiens, UniProt P11387); assay: Inhibition of human topoisomerase 1-mediated relaxation of supercoiled pBR322 DNA after 15 to 30 mins by agarose gel electrophoresis
T2 sequence (P11387 whole entry): T1 sequence (whole entry)
In short: (§6)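 Supercoiled pBR322 (0.3 μg) relaxed by human Topo I (1 unit, 30 min; or 2 units, 15 min) or calf thymus Topo I (0.5 unit, 15 min), 37 °C. Buffer: 50 mM Tris-HCl pH 7.5, 1 mM MgCl2, 1 mM DTT, 50 μg/mL BSA. Stopped with 25 mM EDTA. Run on 1.2% agarose in TAE, ethidium-stained and quantified. IC50 taken from these gels.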

[14] = biological target: T1, DNA topoisomerase 1 (Homo sapiens); assay: Inhibition of human topoisomerase 1-mediated relaxation of supercoiled pBR322 DNA at 50 to 400 uM after 15 to 30 mins by agarose gel electrophoresis in presence of 200 mM potassium glutamate
In short: (§7)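 Human Topo I relaxation of supercoiled pBR322 at 37 °C, run as the standard assay. Mg2+ raised up to 1 mM, NaCl up to 100 mM, or potassium glutamate up to 200 mM. Products resolved on agarose gels.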

[15] = biological target: T1, DNA topoisomerase 1 (Homo sapiens); assay: Inhibition of human topoisomerase 1-mediated relaxation of supercoiled pBR322 DNA at 50 to 400 uM after 15 to 30 mins by agarose gel electrophoresis in presence of 100 mM NaCl; in short: as §7
[16] = biological target: T1, DNA topoisomerase 1 (Homo sapiens); assay: Inhibition of human topoisomerase 1-mediated relaxation of supercoiled pBR322 DNA at 50 to 400 uM after 15 to 30 mins by agarose gel electrophoresis in presence of 1 mM magnesium; in short: as §7
[17] = biological target: T3, Topoisomerase I (Bos taurus) (UniProt Q2HPH0); assay: Inhibition of calf thymus topoisomerase 1-mediated relaxation of supercoiled pBR322 DNA after 15 mins by agarose gel electrophoresis; in short: as §6
T3 sequence (whole entry): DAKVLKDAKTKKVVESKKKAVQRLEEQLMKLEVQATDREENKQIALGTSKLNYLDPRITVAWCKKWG

[18] = biological target: DNA topoisomerase 2-alpha (Homo sapiens) (UniProt P11388); assay: Inhibition of human topoisomerase 2-mediated relaxation of supercoiled pBR322 DNA at 50 to 400 uM after 30 mins by agarose gel electrophoresis
In short: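 Human Topo II (2 units) relaxed 0.3 μg supercoiled pBR322 at 37 °C for 30 min. Stopped with 25 mM EDTA, 5 min. Analyzed on agarose gels.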

[19] = biological target: T1, DNA topoisomerase 1 (Homo sapiens); assay: Inhibition of human topoisomerase 1-mediated relaxation of supercoiled pBR322 DNA at 50 to 400 uM after 15 to 30 mins by agarose gel electrophoresis; in short: as §6

Sequence of DNA topoisomerase 2-alpha (Homo sapiens) (P11388 whole entry): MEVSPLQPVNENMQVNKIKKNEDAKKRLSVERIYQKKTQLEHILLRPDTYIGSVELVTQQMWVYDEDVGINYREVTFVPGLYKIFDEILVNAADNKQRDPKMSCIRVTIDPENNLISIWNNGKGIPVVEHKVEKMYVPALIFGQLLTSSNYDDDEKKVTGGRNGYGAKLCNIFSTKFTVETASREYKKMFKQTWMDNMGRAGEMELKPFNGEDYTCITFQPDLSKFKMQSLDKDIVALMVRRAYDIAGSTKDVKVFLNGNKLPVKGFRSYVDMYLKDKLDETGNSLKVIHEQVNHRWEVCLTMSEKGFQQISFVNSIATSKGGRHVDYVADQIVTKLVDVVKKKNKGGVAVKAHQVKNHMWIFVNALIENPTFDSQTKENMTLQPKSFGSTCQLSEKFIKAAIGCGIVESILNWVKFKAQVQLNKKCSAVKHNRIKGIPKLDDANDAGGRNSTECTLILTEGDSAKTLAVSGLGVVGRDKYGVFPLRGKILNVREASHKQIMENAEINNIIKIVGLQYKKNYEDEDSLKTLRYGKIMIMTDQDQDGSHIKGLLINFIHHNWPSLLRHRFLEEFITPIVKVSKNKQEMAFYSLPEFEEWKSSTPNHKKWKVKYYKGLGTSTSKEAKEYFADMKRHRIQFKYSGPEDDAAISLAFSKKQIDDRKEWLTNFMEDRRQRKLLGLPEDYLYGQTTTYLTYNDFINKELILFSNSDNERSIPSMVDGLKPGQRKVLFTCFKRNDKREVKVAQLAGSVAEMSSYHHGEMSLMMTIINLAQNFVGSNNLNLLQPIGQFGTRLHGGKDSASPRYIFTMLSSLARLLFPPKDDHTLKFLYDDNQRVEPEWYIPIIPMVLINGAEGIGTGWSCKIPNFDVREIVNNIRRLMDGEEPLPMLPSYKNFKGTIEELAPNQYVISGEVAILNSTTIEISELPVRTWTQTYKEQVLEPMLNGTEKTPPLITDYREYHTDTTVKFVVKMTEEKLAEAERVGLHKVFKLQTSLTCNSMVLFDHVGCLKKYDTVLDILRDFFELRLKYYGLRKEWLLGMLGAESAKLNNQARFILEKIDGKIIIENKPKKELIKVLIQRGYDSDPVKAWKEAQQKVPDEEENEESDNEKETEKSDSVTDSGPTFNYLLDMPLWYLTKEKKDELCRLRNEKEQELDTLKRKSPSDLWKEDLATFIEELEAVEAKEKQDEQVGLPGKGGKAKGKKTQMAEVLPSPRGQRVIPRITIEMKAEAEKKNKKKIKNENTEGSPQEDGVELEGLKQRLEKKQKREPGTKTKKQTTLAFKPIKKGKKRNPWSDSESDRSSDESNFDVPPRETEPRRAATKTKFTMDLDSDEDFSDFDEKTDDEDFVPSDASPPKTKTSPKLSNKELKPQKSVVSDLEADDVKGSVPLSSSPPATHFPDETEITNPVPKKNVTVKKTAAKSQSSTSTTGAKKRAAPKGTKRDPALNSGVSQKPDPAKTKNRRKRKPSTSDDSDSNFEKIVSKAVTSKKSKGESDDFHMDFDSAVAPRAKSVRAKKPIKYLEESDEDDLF

inhibition [1]: Active | Activity [2]: 20% | Activity [3]: 46% | Activity [4]: 55% | Activity [5]: 107% | Activity [6]: 53% | Activity [7]: inactive | Activity [8]: 40% | inhibition [11]: Active | Activity [12]: inactive | Ratio IC50 [13]: 0.5 | IC50 (DNA topoisomerase 1): 60 µM | inhibition [14]: Active | inhibition [15]: Active | inhibition [16]: Active | inhibition [17]: Active | inhibition [18]: Active | inhibition [19]: Active
SMILES: CC(=O)O[C@@H]1[C@@H](C)O[C@@H](c2ccc3c(c2O)[C@@H](O)[C@]24O[C@@]2(C3=O)[C@@]2(O)C(=O)C=C(C)C[C@@]2(O)C[C@@H]4O)C[C@H]1OC(=O)/C=C/C=C/C=C/C=C/C(=O)Nc1c(O)c2ccc(O)c(Cl)c2oc1=O [SIMOCYCLINONE D8]
inhibition [9]: Active | inhibition [10]: Active
